Test [1] has as its system Brugia malayi. Briefly: Antifilarial activity against adult Brugia malayi by motility assay. It is filed as functional, organism-based. The following applies: for IC50: Brugia malayi. Put shortly: (§1)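 Brugia malayi (sub-periodic strain), female adult worms or microfilariae, scored by motility following the Murthy and Chatterjee method. Compounds and reference DEC dissolved in DMSO, final DMSO below 0.1% in incubation medium; DMSO-only controls. LC100 is the concentration giving 100% loss of motility (parasite death); IC50 is the concentration giving 50% motility inhibition.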

Test [2] has as its system Brugia malayi. Briefly: Growth inhibition of adult Brugia malayi by MTT assay. The test is classed as functional. Put shortly:
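Adult female B. malayi worms were exposed in vitro to agents dissolved in DMSO, keeping final DMSO below 0.1%. Controls received DMSO alone. Results are given as mean % inhibition of MTT reduction.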
A general note: Tetrazolium assays rely on reduction of a dye to a coloured formazan, in cell work by metabolically active cells.

Test [3] concerns Brugia malayi. Briefly: Antifilarial activity against microfilariae Brugia malayi by motility assay. It is filed as functional, organism-based. The following applies: for IC50: Brugia malayi. Put shortly:
as §1

For test [4], the system named is Brugia malayi. Briefly: Antifilarial activity against 5 to 7 months old Brugia malayi infected in Mastomys coucha assessed as reduction in worm burden at 200 mg/kg, sc administered 7 to 8 days post-adult worm transplantation for 5 days measured on day 91 relative to control. The test is classed as functional. Set-up: scale not given: the % may be the effect or the level left. The following applies: route subcutaneous. An outline of the steps: (§2)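 Mastomys coucha harbouring B. malayi were dosed at 200 or 50 mg/kg, with vehicle-treated animals as controls. Male, female and total adult worms recovered were counted and given as mean ± SD. Sterilized female worms were reported as count (%).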

The subject of test [5] is Brugia malayi. Briefly: Antifilarial activity against 5 to 7 months old Brugia malayi infected in Mastomys coucha assessed as sterilized female worm at 200 mg/kg, sc administered 7 to 8 days post-adult worm transplantation for 5 days measured on day 91 (reference value: 19.62%). The test is classed as functional. Particulars: route subcutaneous. An outline of the steps:
as §2

Test [6] relates to Brugia malayi. Put plainly: Antifilarial activity against Brugia malayi infected in Meriones unguiculatus assessed as sterilized female worm at 200 mg/kg, sc administered 7 to 8 days post-adult worm transplantation for 5 days measured after 42 days. Particulars: route subcutaneous. It is filed as functional. Put shortly:
(§3)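 Dosing was s.c. once daily × 5 days: 200 mg/kg (n = 4) or 25 mg/kg (n = 6), with vehicle-treated controls (n = 4). Read-outs were peritoneal-cavity microfilaraemia status, worms recovered (mean ± SD, P vs control) and % sterilized female worms.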

In test [7] the test system is Brugia malayi. Put plainly: Antifilarial activity against 5 to 7 months old Brugia malayi infected in Mastomys coucha assessed as sterilized female worm at 50 mg/kg, sc administered 7 to 8 days post-adult worm transplantation for 5 days measured on day 91 (reference value: 19.62%). It is filed as functional. The following applies: route subcutaneous. Put shortly:
as §2

Test [8] has as its system Brugia malayi. Briefly: Antifilarial activity against Brugia malayi infected in Meriones unguiculatus assessed as sterilized female worm at 25 mg/kg, sc administered 7 to 8 days post-adult worm transplantation for 5 days measured after 42 days. It is filed as functional. The following applies: route subcutaneous. An outline of the steps: as §3
For test [9], the system named is Brugia malayi. Briefly: Antifilarial activity against 5 to 7 months old Brugia malayi infected in Mastomys coucha assessed as reduction in worm burden at 50 mg/kg, sc administered 7 to 8 days post-adult worm transplantation for 5 days measured on day 91 relative to control. The test is classed as functional. On the set-up: scale not given: the % may be the effect or the level left. Particulars: route subcutaneous. Put shortly: as §2

Here are results for 14 compounds from ChEMBL document CHEMBL1949645, “In vitro and in vivo antifilarial activity evaluation of 3,6-epoxy [1,5]dioxocines: a new class of antifilarial agents” (Bioorg Med Chem Lett, 2012).

≈ marks a conversion by molar mass, not a printed value.

For the compound `O=C(/C=C/c1cc2c(c3ccccc13)OCC1COC2O1)c1ccccc1` (racemic), the LC100 in the test with Brugia malayi [1] and in the test on Brugia malayi [3] was >10 µg/mL each time. Moreover, the “growth inhibition (GI)” value in the test with Brugia malayi [2] was found to be 34%.

For the compound `CCN(CC)C(=O)N1CCN(C)CC1` [DIETHYLCARBAMAZINE], the LC100 was 800 µg/mL with Brugia malayi [1] and 500 µg/mL in the test with Brugia malayi [3]. Further, the IC50 with Brugia malayi [1] was 289 µg/mL (≈ 1450 µM); with Brugia malayi [3], 354 µg/mL (≈ 1780 µM). The “growth inhibition (GI)” value in the test with Brugia malayi [2] was determined as 64%.

For the compound `O=C(/C=C/c1cc2c(c3ccccc13)OCC1COC2O1)c1ccc(Cl)cc1` (racemic), the LC100 in the test with Brugia malayi [1] and in the test with Brugia malayi [3] was >10 µg/mL throughout. Besides, the “growth inhibition (GI)” value with Brugia malayi [2] was found to be 41%.

For `CCC(C)c1cc(/C=C/C(=O)c2ccc(Cl)cc2)cc2c1OCC1COC2O1` (racemic), the Activity in the test on Brugia malayi [4] came out at 38.16%; in the test with Brugia malayi [5], 17.78%; in the test on Brugia malayi [6] it was 63%. Moreover, the LC100 in the test on Brugia malayi [1] stood at 5 µg/mL; in the test with Brugia malayi [3], 10 µg/mL. For the same compound, the figures for the 50% inhibitory concentration (IC50) with Brugia malayi [1] and in the test on Brugia malayi [3] were 1.6 µg/mL (≈ 4.01 µM) and 3.5 µg/mL (≈ 8.77 µM), respectively.

Consider `COc1ccc(C(=O)/C=C/c2cc(C)c3c(c2)C2OCC(CO3)O2)cc1` (racemic), for which the Activity with Brugia malayi [4] was 32.89%; in the test on Brugia malayi [5] it was 24.6%; in the test with Brugia malayi [6], 24%. Further, the LC100 was 10 µg/mL in the test with Brugia malayi [1] and >10 µg/mL in the test on Brugia malayi [3]. Further, the figures for the IC50 in the test with Brugia malayi [1] and in the test on Brugia malayi [3] were 3.5 µg/mL (≈ 9.93 µM) and 3.9 µg/mL (≈ 11.1 µM), respectively. For the same compound, the “growth inhibition (GI)” value in the test with Brugia malayi [2] worked out at 22%.

As for `CCC(C)c1cc(/C=C/C(=O)c2ccc(C)cc2)cc2c1OCC1COC2O1` (racemic), in the test on Brugia malayi [1], the LC100 came to 10 µg/mL and half-maximal inhibition (IC50) required 0.5 µg/mL (≈ 1.32 µM). Also, the LC100 with Brugia malayi [3] is >10 µg/mL.

With `Cc1ccc(C(=O)/C=C/c2cc3c(c4ccccc24)OCC2COC3O2)cc1` (racemic), the LC100 in the test with Brugia malayi [1] and in the test with Brugia malayi [3] was >10 µg/mL in each case. Further, in the test on Brugia malayi [2], the “growth inhibition (GI)” value amounted to 33%.

With `Cc1cc(/C=C/C(=O)c2ccccc2)cc2c1OCC1COC2O1` (racemic), in the test with Brugia malayi [1], the LC100 turned out to be 1.25 µg/mL and the 50% inhibitory concentration (IC50) was 1 µg/mL (≈ 3.1 µM). The “growth inhibition (GI)” value with Brugia malayi [2] came out at 15%. Besides, in the test on Brugia malayi [3], the LC100 is 2.5 µg/mL and the half-inhibitory concentration (IC50) stood at 0.9 µg/mL (≈ 2.79 µM). Also, the Activity with Brugia malayi [6] came out at 29%.

In the case of `CCC(C)c1cc(/C=C/C(=O)c2ccccc2)cc2c1OCC1COC2O1` (racemic), in the test on Brugia malayi [1], the LC100 amounted to 2.5 µg/mL and the half-inhibitory concentration (IC50) amounted to 0.9 µg/mL (≈ 2.47 µM). Moreover, in the test on Brugia malayi [3], the LC100 was 5 µg/mL and 0.9 µg/mL (≈ 2.47 µM) corresponded to half-maximal inhibition (IC50). The Activity in the test with Brugia malayi [6] is on record as 27%.

In the test with Brugia malayi [1], `Cc1ccc(C(=O)/C=C/c2cc(C)c3c(c2)C2OCC(CO3)O2)cc1` (racemic) returned an LC100 of 1.25 µg/mL and a half-maximal inhibitory concentration (IC50) of 0.4 µg/mL (≈ 1.19 µM). Further, the “growth inhibition (GI)” value in the test with Brugia malayi [2] was 22%. For the same compound, in the test on Brugia malayi [3], the LC100 was 5 µg/mL and the 50% inhibitory concentration (IC50) turned out to be 1.8 µg/mL (≈ 5.35 µM). In addition, the Activity in the test with Brugia malayi [6] came out at 45%.

For the compound `CCC(C)c1cc(/C=C/C(=O)c2ccc(OC)cc2)cc2c1OCC1COC2O1` (racemic), the LC100 with Brugia malayi [1] and in the test with Brugia malayi [3] was >10 µg/mL in each case.

On to `COc1ccc(C(=O)/C=C/c2cc3c(c4ccccc24)OCC2COC3O2)cc1` (racemic), for which the LC100 in the test on Brugia malayi [1] and with Brugia malayi [3] was >10 µg/mL throughout. Moreover, the “growth inhibition (GI)” value in the test on Brugia malayi [2] amounted to 35%.

As to `Cc1cc(/C=C/C(=O)c2ccc(Cl)cc2)cc2c1OCC1COC2O1` (racemic), the LC100 with Brugia malayi [1] is 1.25 µg/mL; in the test with Brugia malayi [3], 2.5 µg/mL. In addition, the 50% inhibitory concentration (IC50) came out at 0.6 µg/mL (≈ 1.68 µM) in the test with Brugia malayi [1] and 1.1 µg/mL (≈ 3.08 µM) with Brugia malayi [3]. For the same compound, the “growth inhibition (GI)” value in the test with Brugia malayi [2] is listed as 39%. Also, in the test with Brugia malayi [6], the Activity came to 29%.

On to `CCN(CC)C(=O)N1CCN(C)CC1.O=C(O)CC(O)(CC(=O)O)C(=O)O` [DIETHYLCARBAMAZINE CITRATE], for which the figures for the Activity with Brugia malayi [7], in the test with Brugia malayi [8] and in the test on Brugia malayi [9] were 20.59%, 11% and 20.18%, respectively.

By IC50 is commonly meant the concentration that gives 50% inhibition.
